Source: ChEMBL document CHEMBL1165853, “Hybrids of 3alpha-methoxyserrat-14-en-21beta-ol (PJ-1) and 3beta-methoxyserrat-14-en-21beta-ol (PJ-2) and various anti-oxidants as cancer chemopreventive agents” (Eur J Med Chem, 2010)
Active and inactive are the calls of the source. The rule behind the calls is not given here.

Legend:
[1] = Cytotoxicity against human Raji cells assessed as cell viability at 1000 molar ratio by trypan blue staining method; assay type: cell-based; conditions: read-out: Activity
Summary of the method: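 Viability was measured by trypan blue staining of Raji cells after the 48 h, 37 °C EBV-EA induction run (n-butyric acid 4 mmol plus TPA 32 pmol), with compound at 1000 mol ratio/32 pmol TPA.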

[2] = Inhibition of TPA-induced EBV-early antigen activation in human Raji cells assessed as EA activation after 48 hrs; assay type: cell-based, human gammaherpesvirus 4
Summary of the method: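 Raji cells (EBV genome-carrying, virus non-producer Burkitt's lymphoma line; RPMI-1640 with 10% FBS) were seeded at 1×10⁶/mL and held 48 h at 37 °C with n-butyric acid (4 mmol), TPA (32 pmol) and test agent at 1000, 500, 100 or 10 mol ratio/32 pmol TPA. EA-positive cells were scored by indirect immunofluorescence with NPC patient serum, counting ≥500 cells, in triplicate. Results are expressed relative to the butyrate+TPA control (100%), and IC50 is given as mol ratio/32 pmol TPA.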

Mus musculus [3] = experiment: Inhibition of DMBA-induced/TPA-promoted carcinogenesis in ICR mouse assessed as reduction of mouse bearing papillomas length at 85 nmol administered 1 hr before TPA treatment measured after 20 weeks; assay type: functional
Summary of the method: (§1)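 In the two-stage mouse skin carcinogenesis model, DMBA was the initiator and TPA the promoter, and test agent was given at 85 nmol alongside DMBA/TPA. Papilloma-bearing mice (%), papillomas per mouse, and tumor length and width were followed through week 20 against a DMBA/TPA-only group.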

Mus musculus [4] = experiment: Inhibition of DMBA-induced/TPA-promoted carcinogenesis in ICR mouse assessed as reduction of mouse bearing papillomas width at 85 nmol administered 1 hr before TPA treatment measured after 20 weeks; assay type: functional; summary of the method: as §1
Mus musculus [5] = species on record: Mus musculus; experiment: Toxicity in ICR mouse assessed as lesional damage; assay type: organism-based; conditions: in vivo
Mus musculus [6] = species on record: Mus musculus; experiment: Toxicity in ICR mouse assessed as change in body weight; assay type: organism-based; conditions: in vivo
Mus musculus [7] = species on record: Mus musculus; experiment: Toxicity in ICR mouse assessed as inflammation; assay type: organism-based; conditions: in vivo
Mus musculus [8] = experiment: Inhibition of DMBA-induced/TPA-promoted carcinogenesis in ICR mouse assessed as reduction of mouse bearing papillomas number at 85 nmol administered 1 hr before TPA treatment measured after 20 weeks; assay type: functional; summary of the method: as §1
Mus musculus [9] = experiment: Inhibition of DMBA-induced/TPA-promoted carcinogenesis in ICR mouse assessed as reduction of mouse bearing papillomas at 85 nmol administered 1 hr before TPA treatment measured after 10 to 15 weeks; assay type: functional; summary of the method: as §1
Mus musculus [10] = experiment: Inhibition of DMBA-induced/TPA-promoted carcinogenesis in ICR mouse assessed as reduction of mouse bearing papillomas at 85 nmol administered 1 hr before TPA treatment measured after 20 weeks; assay type: functional; summary of the method: as §1

| SMILES | viability at 1000 molar ratio [1] [%] | IC50 [2] [molar ratio] | also measured |
| --- | --- | --- | --- |
| CO[C@@H]1CC[C@@]2(C)[C@@H](CC[C@@]3(C)CC4=CC[C@H]5C(C)(C)[C@H](OC(=O)CCC(=O)Oc6coc(CO)cc6=O)CC[C@]5(C)[C@H]4CC[C@@H]32)C1(C)C | 70 | 370 | – |
| COc1cc(/C=C/C(O)=C/C(O)/C=C/c2ccc(OC(=O)CCC(=O)O[C@@H]3CC[C@]4(C)[C@H]5CC[C@H]6[C@@](C)(CC[C@H]7C(C)(C)[C@@H](OC)CC[C@@]76C)CC5=CC[C@H]4C3(C)C)c(OC)c2)ccc1OC(=O)CCC(=O)O[C@@H]1CC[C@]2(C)[C@H]3CC[C@H]4[C@@](C)(CC[C@H]5C(C)(C)[C@@H](OC)CC[C@@]54C)CC3=CC[C@H]2C1(C)C (stereo partly drawn) | 60 | 395 | – |
| CO[C@H]1CC[C@@]2(C)[C@@H](CC[C@@]3(C)CC4=CC[C@H]5C(C)(C)[C@H](OC(=O)Nc6ccccc6)CC[C@]5(C)[C@H]4CC[C@@H]32)C1(C)C | 60 | 459 | – |
| COc1cc(/C=C/C(O)=C/C(O)/C=C/c2ccc(OC(=O)CCC(=O)O[C@@H]3CC[C@]4(C)[C@H]5CC[C@H]6[C@@](C)(CC[C@H]7C(C)(C)[C@H](OC)CC[C@@]76C)CC5=CC[C@H]4C3(C)C)c(OC)c2)ccc1OC(=O)CCC(=O)O[C@@H]1CC[C@]2(C)[C@H]3CC[C@H]4[C@@](C)(CC[C@H]5C(C)(C)[C@H](OC)CC[C@@]54C)CC3=CC[C@H]2C1(C)C (stereo partly drawn) | 60 | 462 | – |
| CO[C@H]1CC[C@@]2(C)[C@@H](CC[C@@]3(C)CC4=CC[C@H]5C(C)(C)[C@H](OC(=O)CCl)CC[C@]5(C)[C@H]4CC[C@@H]32)C1(C)C | 60 | 473 | – |
| CC1(C)CC[C@]2(C(=O)O)CC[C@]3(C)C(=CC[C@@H]4[C@@]5(C)CC[C@H](O)C(C)(C)[C@@H]5CC[C@]43C)[C@@H]2C1 [OLEANOLIC_ACID] | – | 449 | – |
| CO[C@H]1CC[C@@]2(C)[C@@H](CC[C@@]3(C)CC4=CC[C@H]5C(C)(C)[C@H](OC(=O)CCC(=O)Oc6ccc(-c7oc8cc(O)cc(O)c8c(=O)c7O)cc6O)CC[C@]5(C)[C@H]4CC[C@@H]32)C1(C)C | 60 | 330 | Activity (Mus musculus [3]): 26 mm; Activity (Mus musculus [4]): 24 mm; Activity (Mus musculus [5]): Non-toxic; Activity (Mus musculus [6]): Non-toxic; Activity (Mus musculus [7]): Non-toxic; papillomas per mouse (Mus musculus [8]): 4.7 papillomas/mouse; inhibition (INH) (Mus musculus [9]): 20%; inhibition (INH) (Mus musculus [10]): 86.6% |
| COc1cc(/C=C/C(=O)CC(O)/C=C/c2ccc(OC(=O)CC(=O)O[C@@H]3CC[C@]4(C)[C@H]5CC[C@H]6[C@@](C)(CC[C@H]7C(C)(C)[C@@H](OC)CC[C@@]76C)CC5=CC[C@H]4C3(C)C)c(OC)c2)ccc1OC(=O)CC(=O)O[C@@H]1CC[C@]2(C)[C@H]3CC[C@H]4[C@@](C)(CC[C@H]5C(C)(C)[C@@H](OC)CC[C@@]54C)CC3=CC[C@H]2C1(C)C (stereo partly drawn) | 60 | 338 | – |
| COc1cc(/C=C/C(O)/C=C(O)/C=C/c2ccc(OC(=O)CCC(=O)O[C@@H]3CC[C@]4(C)[C@H]5CC[C@H]6[C@@](C)(CC[C@H]7C(C)(C)[C@@H](OC)CC[C@@]76C)CC5=CC[C@H]4C3(C)C)c(OC)c2)ccc1O (stereo partly drawn) | 60 | 460 | – |
| COc1cc(/C=C/C(O)=C/C(O)/C=C/c2ccc(OC(=O)CC(=O)O[C@@H]3CC[C@]4(C)[C@H]5CC[C@H]6[C@@](C)(CC[C@H]7C(C)(C)[C@H](OC)CC[C@@]76C)CC5=CC[C@H]4C3(C)C)c(OC)c2)ccc1OC(=O)CC(=O)O[C@@H]1CC[C@]2(C)[C@H]3CC[C@H]4[C@@](C)(CC[C@H]5C(C)(C)[C@H](OC)CC[C@@]54C)CC3=CC[C@H]2C1(C)C (stereo partly drawn) | 60 | 335 | – |
| COc1cc(/C=C/C(O)/C=C(O)/C=C/c2ccc(OC(=O)CCC(=O)O[C@@H]3CC[C@]4(C)[C@H]5CC[C@H]6[C@@](C)(CC[C@H]7C(C)(C)[C@H](OC)CC[C@@]76C)CC5=CC[C@H]4C3(C)C)c(OC)c2)ccc1O (stereo partly drawn) | 60 | 393 | – |
| CO[C@H]1CC[C@@]2(C)[C@@H](CC[C@@]3(C)CC4=CC[C@H]5C(C)(C)[C@H](OC(=O)Nc6ccccc6Cl)CC[C@]5(C)[C@H]4CC[C@@H]32)C1(C)C | 50 | 468 | – |
| COc1cc(/C=C/C(O)/C=C(O)/C=C/c2ccc(OC(=O)CC(=O)O[C@@H]3CC[C@]4(C)[C@H]5CC[C@H]6[C@@](C)(CC[C@H]7C(C)(C)[C@@H](OC)CC[C@@]76C)CC5=CC[C@H]4C3(C)C)c(OC)c2)ccc1O (stereo partly drawn) | 60 | 358 | – |
| COc1cc(/C=C/C(O)/C=C(O)/C=C/c2ccc(OC(=O)CC(=O)O[C@@H]3CC[C@]4(C)[C@H]5CC[C@H]6[C@@](C)(CC[C@H]7C(C)(C)[C@H](OC)CC[C@@]76C)CC5=CC[C@H]4C3(C)C)c(OC)c2)ccc1O (stereo partly drawn) | 60 | 354 | – |
| CO[C@@H]1CC[C@@]2(C)[C@@H](CC[C@@]3(C)CC4=CC[C@H]5C(C)(C)[C@H](OC(=O)CCC(=O)Oc6ccc(-c7oc8cc(O)cc(O)c8c(=O)c7O)cc6O)CC[C@]5(C)[C@H]4CC[C@@H]32)C1(C)C | 60 | 350 | Activity (Mus musculus [3]): 28 mm; Activity (Mus musculus [4]): 25 mm; Activity (Mus musculus [5]): Non-toxic; Activity (Mus musculus [6]): Non-toxic; Activity (Mus musculus [7]): Non-toxic; inhibition (Mus musculus [8]): Active; inhibition (INH) (Mus musculus [9]): 26.6%; inhibition (INH) (Mus musculus [10]): 73.3% |
| CO[C@H]1CC[C@@]2(C)[C@@H](CC[C@@]3(C)CC4=CC[C@H]5C(C)(C)[C@H](OC(N)=O)CC[C@]5(C)[C@H]4CC[C@@H]32)C1(C)C | 60 | 470 | – |
| CO[C@H]1CC[C@@]2(C)[C@@H](CC[C@@]3(C)CC4=CC[C@H]5C(C)(C)[C@H](OC(=O)CCC(=O)Oc6coc(CO)cc6=O)CC[C@]5(C)[C@H]4CC[C@@H]32)C1(C)C | 70 | 371 | – |
| CO[C@H]1CC[C@@]2(C)[C@@H](CC[C@@]3(C)CC4=CC[C@H]5C(C)(C)[C@H](OC(=S)Nc6ccccc6)CC[C@]5(C)[C@H]4CC[C@@H]32)C1(C)C | 60 | 460 | – |
| CO[C@H]1CC[C@@]2(C)[C@@H](CC[C@@]3(C)CC4=CC[C@H]5C(C)(C)[C@H](OC(=O)NS(=O)(=O)c6ccc(C)cc6)CC[C@]5(C)[C@H]4CC[C@@H]32)C1(C)C | 60 | 461 | – |
